Measured values reported in ChEMBL document CHEMBL3865789, “Synthesis and biological evaluation of isomeric methoxy substitutions on anti-cancer indolyl-pyridinyl-propenones: Effects on potency and mode of activity” (2016).
The source made the active and inactive calls. The rule behind the calls is not given here.

Experiments:
[1] = Growth inhibition of human U251 cells after 48 hrs by sulforhodamine B colorimetric assay; format: functional; settings: U-251, 48 h
Outline: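 U251 glioblastoma cells kept in DMEM with 10% FBS at 37°C, 5% CO2. Compounds in DMSO; vehicle-only controls. SRB colorimetric read-out at a 48 h end-point. Mean ± S.D. of three separate SRB assays.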

[2] = Growth inhibition of human U251 cells at 10 uM after 48 hrs by sulforhodamine B colorimetric assay relative to control; format: functional; settings: U-251, 48 h, read-out: GI
Outline: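 U251 glioblastoma cells kept in DMEM with 10% FBS at 37°C, 5% CO2. Compounds in DMSO; vehicle-only controls. SRB colorimetric read-out at a 48 h end-point. GI50 relative to untreated control calculated by the NCI-60 protocol; top concentration tested 10 μM. Mean ± S.D. of three separate SRB assays.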

[3] = system: U-251; assay: Induction of methuosis in human U251 cells assessed as rounding of cell body at 2.5 uM after 48 hrs by phase contrast microscopic analysis; format: functional, cell-based
[4] = system: U-251; assay: Induction of methuosis in human U251 cells assessed as cell detachment from dish at 2.5 uM after 24 hrs by phase contrast microscopic analysis; format: functional, cell-based
[5] = system: U-251; assay: Induction of methuosis in human U251 cells assessed as vacuolization at 2.5 uM after 48 hrs by phase contrast microscopic analysis; format: functional, cell-based
[6] = system: U-251; assay: Mitotic arrest in human U251 cells assessed as accumulation at G2/M phase at >=500 nM after 24 hrs by propidium iodide staining based flow cytometric analysis; format: functional, cell-based
Outline: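 U251 cells seeded at 3.5 × 10^5 per 60 mm dish and treated the next day for 24 h. Attached and detached cells were harvested by trypsin and fixed in ice-cold 70% ethanol. They were then suspended in PBS with 6.25 mM MgSO4 and 1 mM CaCl2, RNase A-treated at 37 °C for 15 min and stained with propidium iodide. DNA content was read by flow cytometry.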

[7] = system: U-251; assay: Induction of methuosis in human U251 cells assessed as rounding of cell body at 2.5 uM after 24 hrs by phase contrast microscopic analysis; format: functional, cell-based
[8] = system: U-251; assay: Induction of methuosis in human U251 cells assessed as formation of membrane blebs on cell surface at 2.5 uM after 48 hrs by phase contrast microscopic analysis; format: functional, cell-based
[9] = system: U-251; assay: Induction of microtubule disruption in human U251 cells up to 2.5 uM by DAPI staining based immunofluorescence microscopy; format: cell-based
Outline: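 U251 cells seeded on glass coverslips, 350,000 per 60 mm dish. One day later, fresh medium with compound at the stated concentrations was added for 24 h. Cells were fixed and stained with monoclonal anti-α-tubulin, then Alexa Fluor 568 goat anti-mouse IgG. Nuclei counterstained with DAPI.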

Row | Compound | GI50 [1] [µM] | inhibition of growth at 10 µM [2] [%] | further results
1 | COc1cc(OC)c(C(=O)/C=C/c2c(C)[nH]c3ccc(OC)cc23)c(OC)c1 | 3.74 |  | 
2 | COc1ccc2c(/C=C/C(=O)c3ccncc3)c(C(F)(F)F)[nH]c2c1 | > 10 | < 50 | 
3 | COc1cccc2c(/C=C/C(=O)c3ccncc3)c(C)[nH]c12 | 4.42 |  | 
4 | COc1ccc2c(/C=C/C(=O)c3ccncc3)c(C)[nH]c2c1 | 0.09 |  | Activity [3]: Active; Activity [4]: Active; Activity [5]: Active; Activity [6]: Active; Activity [7]: Active; Activity [8]: Active; Activity [9]: Active
5 | COc1ccc2c(c1)c(/C=C/C(=O)c1ccncc1)c(C)n2C | > 10 | < 50 | 
6 | COc1cc2[nH]c(C)c(/C=C/C(=O)c3ccncc3)c2cc1OC | > 10 | < 50 | 
7 | COc1ccc2[nH]c(C)c(/C=C/C(=O)c3cc(OC)c(OC)c(OC)c3)c2c1 | > 10 | < 50 | 
8 | COc1cccc2[nH]c(C)c(/C=C/C(=O)c3ccncc3)c12 | 8.67 |  | Activity [5]: Active
